ChEMBL document CHEMBL1131436, “Repaglinide and related hypoglycemic benzoic acid derivatives” (1998)
“And” between values parts separate entries of the source, which are not always exact repeats. Equal entries are not always repeated. The source made the active and inactive calls. No cut-off for these calls is given here.

What was measured:
[1] = tested on: Rattus norvegicus; assay: Maximum % decrease of blood glucose (deltaBG) was observed within 4 hour after administration orally at 50 mg/kg dose to fasted adult female rats versus a control group; type: functional; conditions: route oral
Summary of the method: (§1)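 Female Wistar rats (Chbb THOM, SPF, 200-220 g), fasted 24 h, dosed orally by gavage as suspension in 1.5% Tylose methylcellulose (10 mL/kg). Whole blood from retrobulbar plexus under light halothane, deproteinized with 0.33 M HClO4; glucose by hexokinase/G6PDH, hourly up to 4 h. % decrease vs control group (N = 7), Student's t-test, P ≤ 0.05.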

[2] = tested on: Rattus norvegicus; assay: Half-maximal effective dose was measured on rat blood glucose after administrating at 4 hr; type: functional
Summary of the method: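 Adult fasted female Wistar rats (Chbb THOM, SPF, 200-220 g), food withdrawn 24 h; oral gavage of suspension in 1.5% Tylose (methylcellulose), 10 mL/kg. Retrobulbar blood under light halothane; glucose by hexokinase/G6PDH after HClO4 deproteinization, hourly to 4 h. ED50 from fit of glucose vs dose, y = b + [a × k/(k + x^nH)], Hill coefficient nH.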

[3] = tested on: Rattus norvegicus; assay: Maximum % decrease of blood glucose (deltaBG) was observed within 0.5 hour after administration orally at 0.1 mg/kg dose to fasted adult female rats versus a control group; type: functional; conditions: route oral
[4] = tested on: Rattus norvegicus; assay: Maximum % decrease of blood glucose (deltaBG) was observed within 1 hour after administration orally at 0.1 mg/kg dose to fasted adult female rats versus a control group; type: functional; conditions: route oral; summary of the method: as §1
[5] = tested on: Rattus norvegicus; assay: Maximum % decrease of blood glucose (deltaBG) was observed within 2 hour after administration orally at 0.1 mg/kg dose to fasted adult female rats versus a control group; type: functional; conditions: route oral; summary of the method: as §1
[6] = tested on: Rattus norvegicus; assay: Maximum % decrease of blood glucose (deltaBG) was observed within 3 hour after administration orally at 0.1 mg/kg dose to fasted adult female rats versus a control group; type: functional; conditions: route oral; summary of the method: as §1
[7] = tested on: Rattus norvegicus; assay: Maximum % decrease of blood glucose (deltaBG) was observed within 4 hour after administration orally at 0.01 mg/kg dose to fasted adult female rats versus a control group; type: functional; conditions: route oral; summary of the method: as §1
[8] = tested on: Rattus norvegicus; assay: Maximum % decrease of blood glucose (deltaBG) was observed within 4 hour after administration orally at 0.1 mg/kg dose to fasted adult female rats versus a control group; type: functional; conditions: route oral; summary of the method: as §1
[9] = tested on: Rattus norvegicus; assay: Maximum % decrease of blood glucose (deltaBG) was observed within 4 hour after administration orally at 0.01 mg/kg dose to fasted adult female rats versus a control group; NS =' not significant'; type: functional, organism-based; parameters: dose 0.01 mg/kg; summary of the method: as §1
[10] = tested on: Rattus norvegicus; assay: Maximum % decrease of blood glucose (deltaBG) was observed within 3 hour after administration orally at 0.1 mg/kg dose to fasted adult female rats versus a control group; NS =' not significant'; type: functional, organism-based; parameters: dose 0.1 mg/kg; summary of the method: as §1
[11] = tested on: Rattus norvegicus; assay: Maximum % decrease of blood glucose (deltaBG) was observed within 4 hour after administration orally at 0.1 mg/kg dose to fasted adult female rats versus a control group; NS =' not significant'; type: functional, organism-based; parameters: dose 0.1 mg/kg; summary of the method: as §1
[12] = tested on: Rattus norvegicus; assay: Maximum % decrease of blood glucose (deltaBG) was observed within 4 hour after administration orally at 0.3 mg/kg dose to fasted adult female rats versus a control group; type: functional; conditions: route oral; summary of the method: as §1
[13] = species on record: Rattus norvegicus; conditions: Blood, 0.1 mg/kg
[14] = species on record: Rattus norvegicus; conditions: Blood, 0.1 mg/kg; remark: listed apart in the source
[15] = species on record: Rattus norvegicus; conditions: Blood, 0.1 mg/kg; remark: listed apart in the source
[16] = tested on: Rattus norvegicus; assay: Maximum % decrease of blood glucose (deltaBG) was observed within 4 hour after administration orally at 50 mg/kg dose to fasted adult female rats versus a control group; NS =' not significant'; type: functional, organism-based; parameters: dose 50 mg/kg; summary of the method: as §1
[17] = tested on: Rattus norvegicus; assay: Maximum % decrease of blood glucose (deltaBG) was observed within 3 hour after administration orally at 0.5 mg/kg dose to fasted adult female rats versus a control group; type: functional; conditions: route oral; summary of the method: as §1
[18] = tested on: Rattus norvegicus; assay: Maximum % decrease of blood glucose (deltaBG) was observed within 1 hr after administration orally at 0.5 mg/kg dose to fasted adult female rats versus a control group; type: functional; conditions: route oral; summary of the method: as §1
[19] = tested on: Rattus norvegicus; assay: Maximum % decrease of blood glucose (deltaBG) was observed within 2 hour after administration orally at 0.5 mg/kg dose to fasted adult female rats versus a control group; type: functional; conditions: route oral; summary of the method: as §1
[20] = tested on: Rattus norvegicus; assay: Maximum % decrease of blood glucose (deltaBG) was observed within 4 hour after administration orally at 0.5 mg/kg dose to fasted adult female rats versus a control group; type: functional; conditions: route oral; summary of the method: as §1
[21] = tested on: Rattus norvegicus; assay: Maximum % decrease of blood glucose (deltaBG) was observed within 4 hour after administration orally at 5 mg/kg dose to fasted adult female rats versus a control group; NS =' not significant'; type: functional, organism-based; parameters: dose 5 mg/kg; summary of the method: as §1
[22] = tested on: Rattus norvegicus; assay: Maximum % decrease of blood glucose (deltaBG) was observed within 4 hour after administration orally at 0.4 mg/kg dose to fasted adult female rats versus a control group; type: functional; conditions: route oral; summary of the method: as §1
[23] = tested on: Rattus norvegicus; assay: Maximum % decrease of blood glucose (deltaBG) was observed within 4 hour after administration orally at 100 mg/kg dose to fasted adult female rats versus a control group; type: functional; conditions: route oral; summary of the method: as §1
[24] = tested on: Rattus norvegicus; assay: Maximum % decrease of blood glucose (deltaBG) was observed within 4 hour after administration orally at 10 mg/kg dose to fasted adult female rats versus a control group; NS =' not significant'; type: functional, organism-based; parameters: dose 10 mg/kg; summary of the method: as §1
[25] = tested on: Rattus norvegicus; assay: Maximum % decrease of blood glucose (deltaBG) was observed within 1 hour after administration orally at 0.5 mg/kg dose to fasted adult female rats versus a control group; type: functional; conditions: route oral; summary of the method: as §1
[26] = tested on: Rattus norvegicus; assay: Maximum % decrease of blood glucose (deltaBG) was observed within 4 hour after administration orally at 0.25 mg/kg dose to fasted adult female rats versus a control group; type: functional; conditions: route oral
Summary of the method: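 Adult female Wistar rats (Chbb THOM, SPF; 200-220 g) fasted 24 h, N=7 per group. Compound suspended in 1.5% methylcellulose (Tylose) and dosed by oral gavage at 10 mL/kg. Retrobulbar blood was drawn under light halothane hourly for up to 4 h. Glucose was read by hexokinase/G6PDH after HClO4 deproteinisation. Value is the maximum % fall versus vehicle controls; Student's t-test, P ≤ 0.05.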

[27] = tested on: Rattus norvegicus; assay: Maximum % decrease of blood glucose (deltaBG) was observed within 4 hour after administration orally at 1 mg/kg dose to fasted adult female rats versus a control group; type: functional; conditions: route oral, 1 mg/kg; summary of the method: as §1
[28] = tested on: Rattus norvegicus; assay: Maximum % decrease of blood glucose (deltaBG) was observed within 4 hour after administration orally at 0.6 mg/kg dose to fasted adult female rats versus a control group; type: functional; conditions: route oral; summary of the method: as §1
[29] = tested on: Rattus norvegicus; assay: Maximum % decrease of blood glucose (deltaBG) was observed within 4 hour after administration orally at 100 mg/kg dose to fasted adult female rats versus a control group; NS =' not significant'; type: functional, organism-based; parameters: dose 100 mg/kg; summary of the method: as §1
[30] = tested on: Rattus norvegicus; assay: Maximum % decrease of blood glucose (deltaBG) was observed within 4 hour after administration orally at 25 mg/kg dose to fasted adult female rats versus a control group; type: functional; conditions: route oral; summary of the method: as §1
[31] = Rattus norvegicus, Blood, 4 h, read-out: ED50

CCCC(NC(=O)Cc1ccccc1)c1ccccc1N1CCCCC1 (stereo not given)
Delta BG [1]: -10%

CCOc1cc(CC(=O)N[C@@H](CC(C)C)c2ccccc2N2CCCCC2)ccc1C(=O)O (stereo in doubt; (S)-6al) [REPAGLINIDE]
ED50 [2]: 0.01 mg/kg
Delta BG [3]: -42%
Delta BG [4]: -47%
Delta BG [5]: -40%
Delta BG [6]: -34%
Delta BG [7]: -21%
Delta BG ([8]; 0.1 mg/kg): -47%

CCOc1cc(CC(=O)NC(CC)c2ccccc2N2CCCCC2)ccc1C(=O)O (stereo not given)
Delta BG [9]: Not significant
Delta BG [8]: -42%

COc1ccc(Cl)cc1C(=O)NCCc1ccc(S(=O)(=O)NC(=O)NC2CCCCC2)cc1 [GLYBURIDE]
ED50 [2, 31]: 0.255 mg/kg
Delta BG [10]: inactive
Delta BG [11]: inactive
Delta BG [12]: -25%
Delta BG [13]: inactive
Delta BG [14]: inactive
Delta BG [15]: inactive

CC(NC(=O)Cc1ccc(-c2nn[nH]n2)cc1)c1ccccc1N1CCCCC1 (stereo not given)
Delta BG [16]: Not significant

CCCC(NC(=O)Cc1ccc(C(=O)O)cc1)c1ccccc1N1CCCCC1 (stereo not given)
ED50 [2, 31]: 0.07 mg/kg
Delta BG [17]: -23%
Delta BG [4]: -27%
Delta BG [18]: -42%
Delta BG [5]: -17%
Delta BG [19]: -34%
Delta BG [6]: -16%
Delta BG ([8]; 0.1 mg/kg): -27% and -9%
Delta BG [20]: -18%

CC(NC(=O)Cc1ccc(C(=O)O)cc1)c1cc(Cl)ccc1N1CCCCCC1 (stereo not given)
Delta BG [21]: Not significant

O=C(Cc1ccc(C(=O)O)cc1)N[C@@H](c1ccccc1)c1ccccc1N1CCCCC1
Delta BG [22]: -33%

O=C(O)c1ccc(CCNC(=O)c2cccc(Cl)c2)cc1
Delta BG [23]: -23%

CCC1=C(C)CN(C(=O)NCCc2ccc(S(=O)(=O)NC(=O)N[C@H]3CC[C@H](C)CC3)cc2)C1=O [GLIMEPIRIDE]
ED50 [2, 31]: 0.182 mg/kg
Delta BG [3]: -8%
Delta BG [4]: -17%
Delta BG [5]: -18%
Delta BG [6]: -14%
Delta BG [8]: -18%
Delta BG [12]: -35%

CCCC(NCCc1ccc(C(=O)O)cc1)c1ccccc1N1CCCCC1 (stereo not given)
Delta BG [24]: Not significant

CC(C)(NC(=O)Cc1ccc(C(=O)O)cc1)c1cc(Cl)ccc1N1CCCCC1
Delta BG [24]: Not significant

CCCC(NC(=O)Cc1ccc(C(=O)O)c(OC)c1)c1ccccc1N1CCCCC1 (stereo not given)
Delta BG [10]: Not significant
Delta BG [17]: -37%
Delta BG [3]: -38%
Delta BG [4]: -43%
Delta BG [25]: -42%
Delta BG [5]: -27%
Delta BG [19]: -39%
Delta BG [8]: -43%
Delta BG [11]: Not significant
Delta BG [20]: -31%

O=C(O)c1ccc(CCNC(=O)c2cc(Cl)ccc2N2CCCCCCCC2)cc1
ED50 [2, 31]: 0.38 mg/kg
Delta BG [26]: -13% and -18%
Delta BG [20]: -33%
Delta BG [27]: -40% and -39%

CCCC(NC(=O)Cc1ccc(C(=O)O)c(OCC)c1)c1ccccc1N1CCCCC1 (stereo not given)
Delta BG [17]: -34%
Delta BG [4]: -32%
Delta BG [25]: -43%
Delta BG [5]: -30%
Delta BG [19]: -36%
Delta BG [6]: -25%
Delta BG ([8]; 0.1 mg/kg): -32% and -18%
Delta BG [20]: -35%

O=C(Cc1ccc(C(=O)O)cc1)NC(c1ccccc1)c1ccccc1N1CCCCC1 (stereo not given)
ED50 [2, 31]: 0.38 mg/kg
Delta BG [22]: -23%
Delta BG [28]: -36%

CCOc1cc(CC(=O)N[C@@H](CC(C)C)c2ccccc2N2CCCCC2)ccc1C(=O)O (stereo in doubt; 6al) [REPAGLINIDE]
ED50 [2]: 0.022 mg/kg
Delta BG [7]: -19%
Delta BG ([8]; 0.1 mg/kg): -44%

CC(NC(=O)Cc1ccc(S(N)(=O)=O)cc1)c1ccccc1N1CCCCC1 (stereo not given)
Delta BG [24]: Not significant

O=C(NCCc1ccccc1)c1cc(Cl)ccc1N1CCCCCCCC1
Delta BG [29]: Not significant

CC(NC(=O)Cc1cccc(C(=O)O)c1)c1ccccc1N1CCCCC1 (stereo not given)
Delta BG [30]: -12%
